Assay results from ChEMBL document CHEMBL1129943, “5-aminocoumarans: dual inhibitors of lipid peroxidation and dopamine release with protective effects against central nervous system trauma and ischemia” (J Med Chem, 1997).

Legend:
Type in all cases: functional
Mus musculus [1] = species on record: Mus musculus; assay: Percentage increase of locomotor activity in mice
Mus musculus [2] = species on record: Mus musculus; assay: Peroral dose required to reduce by 50% the score of excitatory behavior induced by intrathecal injection of ferrous chloride in mice; details: central, read-out: ID50 (the source's name)
Method in brief: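 Male Slc:ICR mice, 5 weeks old, 10 per dose. Compound given orally 30 min before intrathecal 5 μL of 50 mM FeCl2 in saline (between L6 and S1). Vehicle was water, or 0.5% gum arabic suspension. Behaviour scored 0–5 (biting to death) from 15 min to 1 h. ID50 from three or four doses, relative to vehicle score.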

Mus musculus [3] = assay: Locomotor activity was measured in mice after 1 hour administration of methamphetamine; design: unit not given here
Rattus norvegicus [4] = species on record: Rattus norvegicus; assay: Concentration required to reduce by 50% the amount of lipid peroxide formed in rat liver microsomes
Method in brief: (§1)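 Rat liver microsomes (S-9), 0.3 mg protein in 40 mM Tris-malate pH 7.4. Peroxidation started with a 1:1 mix of FeCl2 (0.25 mM) and NADPH (3 mM), then 1 h at 37 °C. Compound in DMSO added before incubation, tested up to 1 μM final. Thiobarbituric acid method read-out. Activity relative to DMSO vehicle; IC50 from four concentrations by nonlinear regression, otherwise % inhibition at 1 μM.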

Rattus norvegicus [5] = species on record: Rattus norvegicus; assay: Inhibition of lipid peroxidation by rat liver microsomes; design: concentration or dose not given beside the values; details: dose or concentration not given here; method in brief: as §1

SMILES | IC50 (Rattus norvegicus [4]) [nM] | Increase (Mus musculus [1]) [%] | ED50 (Mus musculus [2]) [mg/kg] | Locomotor activity (Mus musculus [3]) | inhibition (Rattus norvegicus [5]) [%]
CC1(C)Cc2cc(N)ccc2O1 | – | – | > 100 | – | 5
Cc1c(C)c2c(c(C)c1N)CC(C)(CSc1nccn1C)O2 (stereo unspecified) | – | 104.2 | 37.1 | 2228 | 11
Cc1c(C)c2c(c(C)c1Nc1ccc3c(c1)CC(C)(C)O3)CC(C)(C)O2 | 30 | – | > 25 | – | –
Cc1c(C)c2c(c(C)c1Nc1cccnc1)CC(C)(C)O2 | – | – | > 50 | – | 4
Cc1c(C)c2c(c(C)c1NC=O)CC(C)(C)O2 | – | – | > 100 | – | 0
Cc1c(C)c2c(c(C)c1N)CC(C)(CN1CCN(C(c3ccccc3)c3ccccc3)CC1)O2 (stereo unspecified) | 70 | 62.8 | > 50 | 1664 | –
Cc1c(C)c2c(c(C)c1N)C(C(C)C)C(C)(C)O2 (stereo unspecified) | 290 | – | 14 | – | –
Cc1c(C)c2c(c(C)c1N)CC(C)(CCN1CCCCC1)O2 (stereo unspecified) | – | 206.5 | 18.4 | <3549 | 8
Cc1c(N)c(C)c2c(c1CN1CCCCC1)OC(C)(C)C2 | – | – | > 50 | – | 3
Cc1c(C)c2c(c(N)c1N)CC(C)(C)O2 | 300 | – | > 50 | – | –
Cc1c(N)c(C)c2c(c1CC(C)C)OC(C)(C)C2 | 140 | – | 13.3 | – | –
Cc1c(N)cc2c(c1C)OC(C)(C)C2 | – | – | 24.4 | – | 26
Cc1cc2c(c(C)c1N)CC(C)(C)O2 | – | – | 16.3 | – | 14
Cc1c(C)c2c(c(N(C)C)c1N)CC(C)(C)O2 | 550 | – | 22.3 | – | –
Cc1c(C)c2c(c(C)c1NS(C)(=O)=O)CC(C)(C)O2 | – | – | > 100 | – | -1
CC(C)=Cc1c(C)c(N)c(C)c2c1OC(C)(C)C2 | 300 | – | 21.9 | – | –

SMILES | IC50 (Rattus norvegicus [4]) [nM] | Increase (Mus musculus [1]) [%] | ED50 (Mus musculus [2]) [mg/kg] | Locomotor activity (Mus musculus [3]) | inhibition (Rattus norvegicus [5]) [%]
Cc1cc(N)c(C)c2c1OC(C)(C)C2 | – | – | 32.3 | – | 19
COC(=O)/C=C\C1(C)Cc2c(C)c(N)c(C)c(C)c2O1 (stereo unspecified) | – | – | > 100 | – | 38
Cc1c(C)c2c(c(C)c1N)CC(C)(CSCCO)O2 (stereo unspecified) | – | – | > 50 | – | 11
CCNc1c(C)c(C)c2c(c1C)CC(C)(C)O2 | – | – | 38.9 | – | 16
Cc1c(C)c2c(c(C)c1N)C(c1ccccc1)C(C)(C)O2 (stereo unspecified) | 290 | 77.3 | 24.8 | 1845 | –
Cc1c(C)c2c(c(C)c1Nc1ccccc1)CC(C)(C)O2 | 280 | – | > 50 | – | –
CC(=O)Nc1c(C)c(C)c2c(c1C)CC(C)(C)O2 | – | – | > 100 | – | -2
Cc1ccc(S(=O)(=O)Nc2c(C)c(C)c3c(c2C)CC(C)(C)O3)cc1 | – | – | > 100 | – | 3
CCOC(=O)Nc1c(C)c(C)c2c(c1C)CC(C)(C)O2 | – | – | > 100 | – | 1
Cc1c(N)c(C)c2c(c1CN(C)C)OC(C)(C)C2 | – | – | > 50 | – | 4
Cc1c(C)c2c(c(C)c1N)CC(C)(CSCCC(=O)O)O2 (stereo unspecified) | – | – | 43 | – | 0
Cc1c(C)c2c(c(C)c1N)C(c1ccc(C(C)C)cc1)C(C)(C)O2 (stereo unspecified) | 290 | – | > 50 | – | –
Cc1c(C)c2c(c([N+](=O)[O-])c1N)CC(C)(C)O2 | – | – | > 100 | – | 0
CCCNc1c(C)c(C)c2c(c1C)CC(C)(C)O2 | – | – | 51.1 | – | 24
CCC(=O)Nc1c(C)c(C)c2c(c1C)CC(C)(C)O2 | – | – | > 100 | – | 1

Now from value to compound, other results behind:

IC50 (Rattus norvegicus [4]) [nM] | SMILES | Increase (Mus musculus [1]) [%] | ED50 (Mus musculus [2]) [mg/kg] | Locomotor activity (Mus musculus [3]) | inhibition (Rattus norvegicus [5]) [%]
260 | Cc1c(C)c2c(c(C)c1N)CC(C)(CNc1ccccc1)O2 (stereo unspecified) | 70.4 | 15.7 | 1812 | –
270 | Cc1c(C)c2c(c(C)c1N)CC(C)(CSc1ccccc1)O2 (stereo unspecified) | 24.7 | 24.7 | <1098 | –
300 | Cc1ccc(C2c3c(C)c(N)c(C)c(C)c3OC2(C)C)cc1 (stereo unspecified) | – | > 50 | – | –
300 | COCC1(C)Cc2c(C)c(N)c(C)c(C)c2O1 (stereo unspecified) | 76.7 | 20.1 | 1934 | –
70 | Cc1c(C)c2c(c(C)c1N)CC(C)(CSc1nc3ccccc3s1)O2 (stereo unspecified) | 45.3 | 33.7 | 1391 | –
630 | Cc1c(C)c2c(c(C)c1N)CC(C)(CSc1ccncc1)O2 (stereo unspecified) | 10.2 | 19.9 | <892 | –
280 | Cc1c(C)c2c(c(C)c1N)CC(C)(COCc1ccccc1)O2 (stereo unspecified) | 64 | 18.6 | 1657 | –
50 | CCCCCc1ccc(C2c3c(C)c(N)c(C)c(C)c3OC2(C)C)cc1 (stereo unspecified) | – | 42.2 | – | –
290 | Cc1c(C)c2c(c(C)c1N)CC(C)(CNCc1ccccc1)O2 (stereo unspecified) | 46.1 | 9.1 | 1340 | –
300 | Cc1c(C)c2c(c(C)c1Nc1ccc(Cl)cc1)CC(C)(C)O2 | – | > 50 | – | –
80 | Cc1c(C)c2c(c(C)c1N)CC(C)(CNCCCCc1ccccc1)O2 (stereo unspecified) | – | 17 | – | –
290 | Cc1c(C)c2c(c(C)c1N)CC(C)(CNCCc1ccccc1)O2 (stereo unspecified) | – | 14.2 | – | –
80 | Cc1c(C)c2c(c(C)c1N)CC(C)(CCc1ccc(F)cc1)O2 (stereo unspecified) | 80.1 | 11.5 | 1185 | –
280 | CCCSCC1(C)Cc2c(C)c(N)c(C)c(C)c2O1 (stereo unspecified) | 56.4 | 24.6 | 1540 | –
70 | Cc1c(C)c2c(c(C)c1N)CC(C)(CN1CCC(c3ccccc3)CC1)O2 (stereo unspecified) | 1.8 | 10.4 | <482 | –
220 | Cc1c(C)c2c(c(C)c1N)CC(C)(CSc1ccc(F)cc1)O2 (stereo unspecified) | 61.8 | 17.9 | 1625 | –
300 | Cc1c(C)c2c(c(C)c1N)CC(C)(CBr)O2 (stereo unspecified) | 34.5 | 16 | 1115 | –
800 | Cc1c(C)c2c(c(C)c1N)CC(C)(CS(=O)(=O)c1ccccc1)O2 (stereo unspecified) | – | 36.6 | – | –
220 | Cc1c(C)c2c(c(C)c1N)CC(C)(CSc1ccc(O)cc1)O2 (stereo unspecified) | – | > 50 | – | –
290 | CCCc1ccc(C2c3c(C)c(N)c(C)c(C)c3OC2(C)C)cc1 (stereo unspecified) | – | > 50 | – | –
760 | Cc1c(C)c2c(c(C)c1N)CC(C)(C)O2 | 31.5 | 7.8 | <509 | –
660 | Cc1c(C)c2c(c(C)c1N)CC(C)(C[S+]([O-])c1ccccc1)O2 (stereo unspecified) | – | 31.3 | – | –
280 | Cc1c(C)c2c(c(C)c1N)C(c1ccc(F)cc1)C(C)(C)O2 (stereo unspecified) | 181.3 | 26.7 | 2156 | –
260 | Cc1c(C)c2c(c(C)c1N)CC(C)(CSCc1ccccc1)O2 (stereo unspecified) | 33.6 | 32 | 1099 | –
410 | Cc1c(C)c2c(c(C)c1N)CC(C)(CN1CCOCC1)O2 (stereo unspecified) | 103.1 | 19.2 | 3209 | –
70 | Cc1c(C)c2c(c(C)c1N)CC(C)(CN1CCN(c3ccccc3)CC1)O2 (stereo unspecified) | 47.3 | 13.1 | 1484 | –
